# OX1R antag-1: antagonists of human orexin 1 receptor (OX1R) | AID 485270 | hit rate 1.8% among 330,000 | inhibition, % at 6.6 µM | OX1R-expressing cells, FRET antagonist read-out | O43613; in the data active means inhibition mostly above about 38%, no sharp cut-off; inactive means mostly below about 40%;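 further: 0% = agonist challenge alone and 100% = reference antagonist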
# CHO parental Ca: counter-screen: ATP calcium response change in parental CHO cells; hit rate 0.63% among 330,000; parental CHO-K1, ATP-induced calcium, Fluo-8 fluorescence; AID 463079; inhibition, % at 5.6 µM;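 active means inhibition above that plate's mean sample inhibition plus 3 SD, cut at about 26% in these data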;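 further: 0% = ATP-challenged DMSO wells and 100% = DMSO wells without ATP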
#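 Test system: untransfected parental CHO cell line; also added: ATP stimulus; dosing: 5.6 µM, single dose; signal: calcium-sensitive Fluo-8 fluorescence; measure: percent inhibition of ATP-evoked calcium rise, normalized to controls; benchmarks: low control ATP plus DMSO, high control DMSO only; replication: one well per compound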
# OX1R antag-2: human HCRTR1 antagonism; O43613; CHO/OX1R cells, Fluo-8 calcium fluorescence, orexin A; inhibition, % at 5 µM; hit rate 0.43% among 330,000;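 active means inhibition above its plate's threshold, mean inhibition of all tested compounds on the plate plus 3 SD, cut at about 37% in these data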;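 further: 0% = orexin A challenge wells and 100% = SB-334867-A antagonist wells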
# GPR7 antag: blocks human GPR7 receptor signaling | P48145 | GPR7-expressing cells, fluorescence antagonist assay | inhibition, % at 4.4 µM | hit rate 1.1% among 290,000 | AID 1861; in the data active means inhibition above about 16%, passing the limit was not always enough;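 further: cells stimulated with the agonist NPW; 0% = agonist with vehicle and 100% = vehicle without agonist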
# Target sequence (P48145 whole entry, looked up): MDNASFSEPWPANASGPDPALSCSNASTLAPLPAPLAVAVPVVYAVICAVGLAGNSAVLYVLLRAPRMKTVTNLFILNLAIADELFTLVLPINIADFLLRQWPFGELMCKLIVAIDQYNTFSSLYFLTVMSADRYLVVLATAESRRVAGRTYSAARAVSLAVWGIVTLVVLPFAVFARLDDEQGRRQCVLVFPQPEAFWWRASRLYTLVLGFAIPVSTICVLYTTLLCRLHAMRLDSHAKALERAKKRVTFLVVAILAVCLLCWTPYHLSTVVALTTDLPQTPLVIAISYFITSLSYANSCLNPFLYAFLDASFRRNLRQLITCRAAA
# TAAR1 ag: agonists of human TAAR1; Q96RJ0; CHO RD-HGA16 TAAR1, Fluo-8 calcium fluorescence; vehicle wells 0%, saturating PEA agonist 100%; activation, % at 3 µM; hit rate 0.99% among 360,000;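 active means activation above the mean activation of all test compounds in the run plus 3 SD, cut at about 38% in these data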
# Target sequence (Q96RJ0 whole entry, looked up): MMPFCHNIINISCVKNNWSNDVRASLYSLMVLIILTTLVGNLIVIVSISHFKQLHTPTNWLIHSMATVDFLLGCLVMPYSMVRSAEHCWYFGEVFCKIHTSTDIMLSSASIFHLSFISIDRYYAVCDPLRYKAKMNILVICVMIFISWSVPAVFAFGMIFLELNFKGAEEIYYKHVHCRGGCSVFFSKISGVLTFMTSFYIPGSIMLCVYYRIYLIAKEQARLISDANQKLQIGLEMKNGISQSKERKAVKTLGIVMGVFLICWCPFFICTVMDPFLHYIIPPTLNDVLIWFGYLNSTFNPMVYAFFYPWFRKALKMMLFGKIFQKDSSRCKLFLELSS
#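 Test system: RD-HGA16 (CHO) cells co-expressing Gα16 and hTAAR1 | Doses: Single dose, 3 µM | Schedule: 17-24 h seeding, 75 min 37 °C dye, 30 min RT | Evaluation: % activation from peak over basal fluorescence ratio, DMSO-to-PEA scaled | Technique: Kinetic Fluo-8 calcium fluorescence | Benchmarks: Low control DMSO, high control PEA (EC100)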
# TAAR1 antagonist: human TAAR1 antagonism. Q96RJ0. CHO RD-HGA16 TAAR1, Fluo-8 calcium fluorescence, antagonist. inhibition, % at 3 µM. hit rate 1.5% among 360,000;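 active means inhibition above a per-plate cutoff, the mean inhibition of test compounds on that plate plus 3 SD, cut at about 49% in these data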;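 further: 0% = DMSO plus EC80 beta-PEA response and 100% = DMSO alone without agonist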
#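 test system = CHO RD-HGA16 cells bearing hTAAR1 | replication = singlicate | controls = DMSO-only wells and EC80 β-PEA-stimulated wells | reagent = EC80 β-phenethylamine stimulus | read-out basis = percent inhibition of PEA-evoked calcium signal, max/basal emission ratio | schedule = seeding 17-24 h prior, 75-min 37 °C, 30-min RT dye loading | signal = kinetic Fluo-8 calcium fluorescence measurement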
# The depositor's hits bear a star; · = no result given. Rows were chosen to be rich in hits. Some 4.6% of all compounds tested hit in one or more screens of this group.
SMILES,OX1R antag-1,CHO parental Ca,OX1R antag-2,GPR7 antag,TAAR1 ag,TAAR1 antagonist
Cc1ccc(S(=O)(=O)N2[C@@H](c3ccccc3F)C(C(=O)O)=CC[C@H]2c2ccc3c(c2)OCO3)cc1,47*,-7,-4,·,12,8
O=C(Cc1ccccc1)Nc1ccccc1Sc1ccccc1,7,7,-51,-13,10,22
O=C(CCc1ccccc1)NC(NC(=S)Nc1ccc(Cl)cc1)C(Cl)(Cl)Cl (centres undefined),66,41*,33,-6,17,2
NS(=O)(=O)c1ccc(CCNC(=O)CSc2ccc(Cl)cc2)cc1,5,35*,40,-6,0,19
COc1cc(/C=N/NC(=O)c2ccc(COc3ccccc3Cl)o2)cc(Br)c1O,-7,6,-3,30*,10,44
COc1cc(CCC(=O)Nc2ccc(C)c(S(=O)(=O)N3CCCCCC3)c2)cc(OC)c1OC,15,-8,25,·,15,50*
O=C1C=C(O)CC(c2ccc(Cl)c(Cl)c2)C1 (centres undefined),27,-15,-6,-4,1,1
CC1CCN(C(=O)c2ccc3c(c2)OCO3)CC1,11,-2,-7,-3,0,-13
NC(=O)c1ccsc1NC(=O)CS(=O)(=O)c1ccc(Cl)cc1,22,-3,-19,-19,2,6
COc1cc(-c2noc(-c3cccs3)n2)cc(OC)c1OC,48*,-24,-13,-7,6,10
Cc1ccc(NC(=O)Cn2c(C)cc(C)c(C#N)c2=O)c(Cl)c1,17,-10,-19,-3,11,4
O=C(CSc1ccc(F)cc1)N1CCC(c2nc3ccccc3s2)CC1,15,2,18,5,14,52*
CCCOc1ccc2cc(C(=O)NCc3ccccc3)c(=O)oc2c1,13,-8,-15,-9,-1,-10
COc1nccc(C(F)(F)F)c1C(=O)Nc1ccc(Cl)cc1,6,-13,-5,-9,6,7
Cc1ccc(S(=O)(=O)N2[C@@H](c3ccc(Br)cc3)C(C(=O)O)=CC[C@H]2c2ccc(C(C)C)cc2)cc1,20,75*,54*,·,0,3
CCCC/C(C)=N/NC(=O)CN(c1ccc(Br)cc1)S(=O)(=O)c1ccccc1,-1,-35,-35,-12,-3,7
COC(=O)[C@@]12CCCN1[C@H](c1ccc(-c3ccc(C(C)=O)cc3)c(OC)c1)[C@H]1C(=O)N(C)C(=O)[C@H]12,12,-7,-5,·,1,20
COc1ccc2c(c1)CCc1c(C(=O)Nc3ccc(OC)c(OC)c3)noc1-2,3,-6,-15,-5,10,51*
COc1ccc(-c2nc(N3CCCCCC3)sc2C(=O)c2ccccc2)cc1,39,36*,56*,-6,42*,80*
COc1ccc([C@H]2CC(=O)C=C(c3ccc(F)cc3OCc3ccccc3)C2)cc1,-1,0,29,·,17,52*
CCn1c(SCc2nc(-c3ccc(OC)c(OC)c3)no2)nnc1-c1cccs1,45*,-8,24,-14,17,-11
NCCc1cnc[nH]1,-3,-2,-7,-2,2,0
Cc1nn(Cc2ccccc2)c(C)c1NC(=O)c1ccc([N+](=O)[O-])cc1[N+](=O)[O-],45*,-3,-13,3,3,7
O=C1Nc2ccccc2C12Nc1ccccc1-c1nc3ccccc3n12 (centres undefined),8,-8,-23,21*,2,6
Cc1ccc(S(=O)(=O)Nc2cccc3cccnc23)cc1,19,42*,27,9,5,27
SMILES,OX1R antag-1,CHO parental Ca,OX1R antag-2,GPR7 antag,TAAR1 ag,TAAR1 antagonist
CCCCCCCCC#Cc1nc(C)ccc1OC,10,48*,42,·,6,6
COc1cc(/C=C(/C#N)C(=O)Nc2ccccc2)c(Br)cc1OCc1ccc(C(=O)O)cc1,23,59*,65*,-20,22,48
O=C(CCc1ccccc1)OCC(=O)c1cccc([N+](=O)[O-])c1,32,-5,-8,-20,-1,-7
CCOC(=O)C1CCN(C(=O)Cn2cnc3sc(C)c(S(=O)(=O)N4CCOCC4)c3c2=O)CC1,9,-10,-18,-4,3,-5
Cc1ccc(NC(=O)C2CCN(c3ncnc4sc(C)c(C)c34)CC2)cc1S(=O)(=O)N(C)C,20,-6,-31,·,7,34
COC(=O)c1cccc(NC(=O)CCSc2ccc(Cl)cc2)c1C,13,28,2,-1,77*,91*
O=C(CNC(=O)c1ccc2c(c1)OCO2)N/N=C/c1cc(Br)ccc1O,48*,7,3,-9,-2,0
Cc1ccc(NC(=O)c2ccc(Cl)c(NC(=O)c3cccs3)c2)cc1,24,-12,-21,-2,-1,6
O=C(/C=C/c1ccc(Cl)c([N+](=O)[O-])c1)Nc1cccnc1,54*,-17,3,9,17,13
ONC(=Nc1ccccc1)c1ccc(Cl)cc1,3,-11,-10,1,3,6
Cc1ccc(C)c(N2CCN(C(=O)COc3cc(=O)n(C)c4ccccc34)CC2)c1,10,-5,-20,-10,10,24
CSCCC(NC(=O)c1ccc([N+](=O)[O-])cc1Cl)C(=O)OC1CCCCC1=O (centres undefined),67*,-10,-19,-9,1,1
COc1ccc(CN(C)C(=O)c2cc(S(=O)(=O)NCc3ccccc3)ccc2C)c(OC)c1,33*,1,10,·,6,40
COC(=O)c1ccc2nc(C3CCCCC3)c(Cc3ccccc3)n2c1,·,·,·,·,1,-28
Cc1ccc(NC(=O)c2cc3ccccc3oc2=N)cc1,-1,5,8,-3,0,-17
Cc1ccc(S(=O)(=O)c2nc(S(=O)(=O)c3ccccc3)sc2N2CCN(CCO)CC2)cc1,9,-13,-28,-17,8,4
O=C(C[C@@H]1C/C=C/CCCC(=O)O[C@H](c2ccccc2)CNC1=O)NCCO,3,-4,-3,·,7,3
CC(=O)Nc1ccc(S(=O)(=O)N2CCSC2c2ccccc2)cc1 (centres undefined),20,11,-13,-5,21,0
CCCc1nc2sc3ccccc3c(=O)c2c(=O)n1Cc1ccco1,·,·,·,-9,68*,1
CCN(CCNC(=O)C1CCN(Cc2nc(-c3cccc(Cl)c3)oc2C)CC1)c1ccccc1,10,-4,-10,7,39*,-3
COc1cccc(-n2nnnc2S(C)(=O)=O)c1,10,19,-1,28*,·,·
Cc1ccnc(Sc2ccc([N+](=O)[O-])cc2[N+](=O)[O-])n1,68*,0,-9,-11,1,6
O=C(Oc1ccc(-c2cn3c(n2)SCC3)cc1)c1ccccc1,13,15,31,18*,10,19
CCCCC(O)(CCCC)C(=O)N/N=C(\C)c1ccc(Cl)cc1,8,-23,-5,20*,-2,-31
FC(F)(F)c1cccc(NC(=S)N2CCN(c3ccccn3)CC2)c1,2,-18,-11,-4,36,17
